Test results: ChEMBL document CHEMBL4138126, “Synthesis, antiproliferative, anti-tubulin activity, and docking study of new 1,2,4-triazoles as potential combretastatin analogues” (Eur J Med Chem, 2017)

How the values were obtained:
[1] = system: OVCAR-3; assay: Growth inhibition of human OVCAR3 cells assessed as cell growth at 10 uM after 48 hrs by sulforhodamine B assay; type: functional; settings: OVCAR-3, 48 h, read-out: Activity
In short: (§1)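 NCI 60-cell-line panel screen (nine cancer types). Compounds added at single concentration 10^-5 M, cultures incubated 48 h; growth inhibition percentages reported.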

[2] = system: NCI-H322M; assay: Growth inhibition of human NCI-H322M cells assessed as cell growth at 10 uM after 48 hrs by sulforhodamine B assay; type: functional; settings: read-out: Activity; in short: as §1
[3] = system: SNB-75; assay: Growth inhibition of human SNB75 cells assessed as cell growth at 10 uM after 48 hrs by sulforhodamine B assay; type: functional; settings: SNB-75, 48 h, read-out: Activity
In short: (§2)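 NCI 60-cell-line panel from nine tumour types (leukaemia, lung, colon, CNS, melanoma, ovarian, renal, prostate, breast). Each compound was added at one single concentration, and cultures were incubated for 48 h. Results are reported as percent growth inhibition.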

[4] = system: 786-0; assay: Growth inhibition of human 786-0 cells assessed as cell growth at 10 uM after 48 hrs by sulforhodamine B assay; type: functional; settings: 786-0, 48 h, read-out: Activity; in short: as §1
[5] = system: SK-MEL-28; assay: Growth inhibition of human SK-MEL-28 cells assessed as cell growth at 10 uM after 48 hrs by sulforhodamine B assay; type: functional; settings: SK-MEL-28, 48 h, read-out: Activity; in short: as §1
[6] = system: NCI-H460; assay: Growth inhibition of human NCI-H460 cells assessed as cell growth at 10 uM after 48 hrs by sulforhodamine B assay; type: functional; settings: NCI-H460, 48 h, read-out: Activity; in short: as §1
[7] = system: PC-3; assay: Growth inhibition of human PC3 cells assessed as cell growth at 10 uM after 48 hrs by sulforhodamine B assay; type: functional; settings: PC-3, 48 h, read-out: Activity; in short: as §1
[8] = system: UO-31; assay: Growth inhibition of human UO31 cells assessed as cell growth at 10 uM after 48 hrs by sulforhodamine B assay; type: functional; settings: UO-31, 48 h, read-out: Activity; in short: as §2
[9] = system: CAKI-1; assay: Growth inhibition of human CAKI-1 cells assessed as cell growth at 10 uM after 48 hrs by sulforhodamine B assay; type: functional; settings: CAKI-1, 48 h, read-out: Activity; in short: as §1
[10] = system: OVCAR-5; assay: Growth inhibition of human OVCAR5 cells assessed as cell growth at 10 uM after 48 hrs by sulforhodamine B assay; type: functional; settings: OVCAR-5, 48 h, read-out: Activity; in short: as §1
[11] = system: UACC-62; assay: Growth inhibition of human UACC62 cells assessed as cell growth at 10 uM after 48 hrs by sulforhodamine B assay; type: functional; settings: UACC-62, 48 h, read-out: Activity; in short: as §2
[12] = system: HCT-15; assay: Growth inhibition of human HCT15 cells assessed as cell growth at 10 uM after 48 hrs by sulforhodamine B assay; type: functional; settings: HCT-15, 48 h, read-out: Activity; in short: as §1
[13] = system: NCI/ADR-RES; assay: Growth inhibition of human NCI-ADR-RES cells assessed as cell growth at 10 uM after 48 hrs by sulforhodamine B assay; type: functional; settings: read-out: Activity; in short: as §1
[14] = system: K562; assay: Growth inhibition of human K562 cells assessed as cell growth at 10 uM after 48 hrs by sulforhodamine B assay; type: functional; settings: K562, 48 h, read-out: Activity; in short: as §1
[15] = system: SNB-19; assay: Growth inhibition of human SNB19 cells assessed as cell growth at 10 uM after 48 hrs by sulforhodamine B assay; type: functional; settings: SNB-19, 48 h, read-out: Activity; in short: as §2
[16] = system: SK-MEL-2; assay: Growth inhibition of human SK-MEL-2 cells assessed as cell growth at 10 uM after 48 hrs by sulforhodamine B assay; type: functional; settings: SK-MEL-2, 48 h, read-out: Activity; in short: as §1
[17] = system: SF-295; assay: Growth inhibition of human SF295 cells assessed as cell growth at 10 uM after 48 hrs by sulforhodamine B assay; type: functional; settings: SF-295, 48 h, read-out: Activity; in short: as §1
[18] = system: Malme-3M; assay: Growth inhibition of human MALME-3M cells assessed as cell growth at 10 uM after 48 hrs by sulforhodamine B assay; type: functional; settings: read-out: Activity; in short: as §1
[19] = system: SN12C; assay: Growth inhibition of human SN12C cells assessed as cell growth at 10 uM after 48 hrs by sulforhodamine B assay; type: functional; settings: read-out: Activity; in short: as §2
[20] = system: HepG2; assay: Inhibition of beta tubulin polymerisation in human HepG2 cells incubated for 2 hrs using TMB substrate by ELISA relative to untreated control; type: cell-based; design: concentration or dose not given beside the values; settings: dose or concentration not given here
[21] = system: A549; assay: Growth inhibition of human A549/ATCC cells assessed as cell growth at 10 uM after 48 hrs by sulforhodamine B assay; type: functional; settings: A549, 48 h, read-out: Activity; in short: as §1
[22] = system: TK-10; assay: Growth inhibition of human TK10 cells assessed as cell growth at 10 uM after 48 hrs by sulforhodamine B assay; type: functional; settings: TK-10, 48 h, read-out: Activity; in short: as §2
[23] = system: U-251; assay: Growth inhibition of human U251 cells assessed as cell growth at 10 uM after 48 hrs by sulforhodamine B assay; type: functional; settings: U-251, 48 h, read-out: Activity; in short: as §2
[24] = system: A498; assay: Growth inhibition of human A498 cells assessed as cell growth at 10 uM after 48 hrs by sulforhodamine B assay; type: functional; settings: A498, 48 h, read-out: Activity; in short: as §1
[25] = Inhibition of beta tubulin polymerisation in human HepG2 cells incubated for 2 hrs using TMB substrate by ELISA; type: cell-based; settings: HepG2, 2 h
[26] = system: KM12; assay: Growth inhibition of human KM12 cells assessed as cell growth at 10 uM after 48 hrs by sulforhodamine B assay; type: functional; settings: KM12, 48 h, read-out: Activity; in short: as §1
[27] = system: SF-539; assay: Growth inhibition of human SF539 cells assessed as cell growth at 10 uM after 48 hrs by sulforhodamine B assay; type: functional; settings: SF-539, 48 h, read-out: Activity; in short: as §1
[28] = system: T47D; assay: Growth inhibition of human T47D cells assessed as cell growth at 10 uM after 48 hrs by sulforhodamine B assay; type: functional; settings: read-out: Activity; in short: as §2
[29] = system: HCC 2998; assay: Growth inhibition of human HCC2998 cells assessed as cell growth at 10 uM after 48 hrs by sulforhodamine B assay; type: functional; settings: HCC 2998, 48 h, read-out: Activity; in short: as §1
[30] = system: EKVX; assay: Growth inhibition of human EKVX cells assessed as cell growth at 10 uM after 48 hrs by sulforhodamine B assay; type: functional; settings: read-out: Activity; in short: as §1
[31] = system: UACC-257; assay: Growth inhibition of human UACC257 cells assessed as cell growth at 10 uM after 48 hrs by sulforhodamine B assay; type: functional; settings: UACC-257, 48 h, read-out: Activity; in short: as §2
[32] = system: SK-OV-3; assay: Growth inhibition of human SKOV3 cells assessed as cell growth at 10 uM after 48 hrs by sulforhodamine B assay; type: functional; settings: SK-OV-3, 48 h, read-out: Activity; in short: as §1
[33] = system: SK-MEL-5; assay: Growth inhibition of human SK-MEL-5 cells assessed as cell growth at 10 uM after 48 hrs by sulforhodamine B assay; type: functional; settings: SK-MEL-5, 48 h, read-out: Activity; in short: as §1
[34] = system: HepG2; assay: Induction of cell cycle arrest in human HepG2 cells assessed as accumulation at G1 phase at cytotoxic IC50 by propidium iodide staining based flow cytometry (reference value: 66.4%); type: functional
[35] = system: HepG2; assay: Induction of apoptosis in human HepG2 cells assessed as viable cells level at 1.41 uM by Annexin V and propidium iodide staining based flow cytometry; type: functional

| SMILES | growth at 10 µM [1] [%] | growth at 10 µM [2] [%] | growth at 10 µM [3] [%] | growth at 10 µM [4] [%] | growth at 10 µM [6] [%] | growth at 10 µM [7] [%] | growth at 10 µM [8] [%] | growth at 10 µM [9] [%] | growth at 10 µM [10] [%] | growth at 10 µM [12] [%] | growth at 10 µM [13] [%] | growth at 10 µM [15] [%] | growth at 10 µM [16] [%] | growth at 10 µM [17] [%] | growth at 10 µM [18] [%] | inhibition [20] [%] | growth at 10 µM [21] [%] | growth at 10 µM [22] [%] | growth at 10 µM [23] [%] | growth at 10 µM [24] [%] | further results |
| --- | --- | --- | --- | --- | --- | --- | --- | --- | --- | --- | --- | --- | --- | --- | --- | --- | --- | --- | --- | --- | --- |
| CCOc1ccc(-n2nc(C(=O)NCc3ccccc3OC)nc2-c2cc(OC)c(OC)c(OC)c2)cc1 | 49.4 | 52.4 | 30 | 41.5 | 30.5 | 24.6 | -2.66 | 25.9 | 74.2 | 29 | 27.8 | 45.2 | 41.5 | 34.8 | 87.5 | 85.6 | 34.5 | 46.5 | 42.5 | 30 | growth at 10 µM [5]: 36.6%; growth at 10 µM [11]: 37%; growth at 10 µM [14]: 22.1%; growth at 10 µM [19]: 39.7%; IC50 [25]: 0.6 µM; growth at 10 µM [26]: 33.8%; growth at 10 µM [27]: 49.2%; growth at 10 µM [28]: 17%; growth at 10 µM [29]: 57.5%; growth at 10 µM [30]: 41.3%; growth at 10 µM [31]: 62.7%; growth at 10 µM [32]: 67.1%; growth at 10 µM [33]: -1.22% |
| CCOc1ccc(-n2nc(C(=O)NCc3cc(F)cc(F)c3)nc2-c2cc(OC)c(OC)c(OC)c2)cc1 | 71.2 | 61.5 | 43.4 | 65.9 | 66.1 | 40.2 | 25.8 | 44.4 | 85 | 61 | 61.7 | 62.3 | 65.5 | 65.2 | 90.1 | 71.8 | 57 | 79.9 | 74.3 | 64.4 | growth at 10 µM [5]: 65.3%; Activity [34]: 35.4%; growth at 10 µM [11]: 57.9%; growth at 10 µM [14]: 62%; growth at 10 µM [19]: 67.8%; Activity [35]: 62%; IC50 [25]: 1.4 µM; growth at 10 µM [26]: 65.8%; growth at 10 µM [27]: 70.7%; growth at 10 µM [28]: 44.1%; growth at 10 µM [29]: 84%; growth at 10 µM [30]: 62.8%; growth at 10 µM [31]: 50.5%; growth at 10 µM [32]: 76%; growth at 10 µM [33]: 50.1% |
| COc1cccc(-n2nc(C(=O)Nc3ccccc3)nc2-c2cc(OC)c(OC)c(OC)c2)c1 | 99.9 | 81.1 | 55.5 | 79.4 | 107 | 90 | 61.6 | 73.6 | 89.5 | 88 | 93.1 | 102 | 98 | 91.9 | 95.9 | 62.3 | 92.4 | 53.2 | 93.6 | 100 | growth at 10 µM [5]: 96.6%; growth at 10 µM [11]: 95.3%; growth at 10 µM [14]: 121%; growth at 10 µM [19]: 100%; IC50 [25]: 6.5 µM; growth at 10 µM [26]: 96.6%; growth at 10 µM [27]: 93.6%; growth at 10 µM [28]: 62.2%; growth at 10 µM [29]: 87.3%; growth at 10 µM [30]: 91.2%; growth at 10 µM [31]: 103%; growth at 10 µM [32]: 102%; growth at 10 µM [33]: 93.8% |
| CCOc1ccc(-n2nc(C(=O)Nc3ccccc3)nc2-c2cc(OC)c(OC)c(OC)c2)cc1 | 43.2 | 67.6 | 35.1 | 69.4 | 27.9 | 44.9 | 37.7 | 51.6 | 84.1 | 35.4 | 45.7 | 55.8 | 37.7 | 34 | 54.5 | 42.7 | 41.4 | 72.5 | 36.1 | 10.3 | IC50 [25]: 41.8 µM; growth at 10 µM [26]: 27.5%; growth at 10 µM [27]: 62%; growth at 10 µM [28]: 39.4%; growth at 10 µM [30]: 53.2%; growth at 10 µM [31]: 66.4%; growth at 10 µM [32]: 51% |
